Test results as given in ChEMBL document CHEMBL3872255, “Design, synthesis and analgesic/anti-inflammatory evaluation of novel diarylthiazole and diarylimidazole derivatives towards selective COX-1 inhibitors with better gastric profile” (Bioorg Med Chem, 2017).
pIC50: −log10 of the molar value. Activity calls are given as the source filed them. The calls are words filed in the database; no cut-off is given here.

Experiments:
[1] = Ulcerogenic effect in albino rat assessed as ulcer index […], po administered 2 to 3 days; type: toxicity, organism-based; conditions: in vivo
How it was run: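 Rats were fasted 2 h, fed 2 h, then fasted 20 h, with further doses on days 2 and 3. Stomachs were rinsed in 0.9% saline and lesions scored 0-4. Ulcer index = %incidence/10 + average severity + average ulcer number.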

[2] = tested on: Rattus norvegicus; test: Anti-inflammatory activity against carrageenan-induced paw edema in albino rat assessed as inhibition of paw edema at 100 mg/kg, po pretreated for 1 hr followed by carrageenan challenge measured after 1 to 7 hrs relative to control; type: functional
[3] = target: T1, Prostaglandin G/H synthase 1 (Ovis aries, UniProt P05979); test: Inhibition of ovine COX-1 assessed as reduction in oxidation of TMPD using arachidonic acid as substrate preincubated for 5 mins followed by substrate and TMPD addition measured after 5 mins by colorimetric assay
T1 sequence (P05979 whole entry): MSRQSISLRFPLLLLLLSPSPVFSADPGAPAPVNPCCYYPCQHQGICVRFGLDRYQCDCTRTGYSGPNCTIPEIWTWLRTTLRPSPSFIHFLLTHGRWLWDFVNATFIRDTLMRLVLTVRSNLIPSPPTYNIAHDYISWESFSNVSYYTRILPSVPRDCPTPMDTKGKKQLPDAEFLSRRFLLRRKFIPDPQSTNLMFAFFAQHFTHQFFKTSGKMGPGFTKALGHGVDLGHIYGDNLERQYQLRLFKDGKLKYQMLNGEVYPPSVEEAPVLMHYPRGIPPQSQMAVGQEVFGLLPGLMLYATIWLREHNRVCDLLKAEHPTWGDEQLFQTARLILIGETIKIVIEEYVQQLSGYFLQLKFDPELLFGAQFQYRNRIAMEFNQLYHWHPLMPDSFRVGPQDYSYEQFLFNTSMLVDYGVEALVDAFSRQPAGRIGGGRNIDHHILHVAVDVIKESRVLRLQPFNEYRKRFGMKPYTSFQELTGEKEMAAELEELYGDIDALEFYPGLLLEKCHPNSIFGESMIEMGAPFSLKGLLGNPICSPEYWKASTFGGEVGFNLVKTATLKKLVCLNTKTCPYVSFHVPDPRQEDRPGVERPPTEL

[4] = species on record: Mus musculus; test: Analgesic activity in mouse assessed as decrease in number of acetic acid-induced writhing pretreated for 1 hr followed by acetic acid challenge measured between 5 to 20 mins after acetic acid injection; type: functional
How it was run: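 Groups of five mice received test compound; 1 h later, 0.6% acetic acid (0.01 ml/g) was injected intraperitoneally. Writhes were counted for 15 min, from minute 5 to 20 after injection. Activity was taken as the reduction in writhing count. Diclofenac 6 mg/kg was the reference. Data are mean ± S.D., N=5, analysed by one-way ANOVA with Dunnett test.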

[5] = tested on: Rattus norvegicus; test: Anti-inflammatory activity against carrageenan-induced paw edema in albino rat assessed as paw thickness at 100 mg/kg, po pretreated for 1 hr followed by carrageenan challenge measured at 3 hrs post carrageenan challenge (reference value: 0.401 +/- 0.019 mm); type: functional
[6] = tested on: Rattus norvegicus; test: Anti-inflammatory activity against carrageenan-induced paw edema in albino rat assessed as paw thickness at 100 mg/kg, po pretreated for 1 hr followed by carrageenan challenge measured at 1 hr post carrageenan challenge (reference value: 0.394 +/- 0.220 mm); type: functional
[7] = tested on: Rattus norvegicus; test: Anti-inflammatory activity against carrageenan-induced paw edema in albino rat assessed as paw thickness at 100 mg/kg, po pretreated for 1 hr followed by carrageenan challenge measured at 7 hrs post carrageenan challenge (reference value: 0.464 +/- 0.023 mm); type: functional
[8] = species on record: Mus musculus; test: Analgesic activity in mouse assessed as number of acetic acid-induced writhing pretreated for 1 hr followed by acetic acid challenge measured between 5 to 20 mins after acetic acid injection; type: functional
How it was run: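 Groups of five mice. Test compound given 1 h before i.p. injection of 0.6% acetic acid, 0.01 ml/g. Writhing movements counted for 15 min, from the 5th to the 20th min after injection. Diclofenac 6 mg/kg served as reference. Activity is taken as the reduction in number of writhings; mean ± S.D., N=5.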

[9] = tested on: Rattus norvegicus; test: Anti-inflammatory activity against carrageenan-induced paw edema in albino rat assessed as paw thickness at 60 mg/kg, po pretreated for 1 hr followed by carrageenan challenge measured at 3 hrs post carrageenan challenge (reference value: 0.401 +/- 0.019 mm); type: functional
[10] = tested on: Rattus norvegicus; test: Anti-inflammatory activity against carrageenan-induced paw edema in albino rat assessed as inhibition of paw edema at 60 mg/kg, po pretreated for 1 hr followed by carrageenan challenge measured after 1 to 7 hrs relative to control; type: functional
[11] = tested on: Rattus norvegicus; test: Anti-inflammatory activity against carrageenan-induced paw edema in albino rat assessed as paw thickness at 60 mg/kg, po pretreated for 1 hr followed by carrageenan challenge measured at 1 hr post carrageenan challenge (reference value: 0.394 +/- 0.220 mm); type: functional
[12] = tested on: Rattus norvegicus; test: Anti-inflammatory activity against carrageenan-induced paw edema in albino rat assessed as paw thickness at 60 mg/kg, po pretreated for 1 hr followed by carrageenan challenge measured at 7 hrs post carrageenan challenge (reference value: 0.464 +/- 0.023 mm); type: functional

Molecule `COc1ccc2c(c1)c(CC(=O)O)c(C)n2C(=O)c1ccc(Cl)cc1` [INDOMETHACIN] has a UI [1] of 19.5.
For `COc1ccc(-c2nc(NCC(=O)N3CCN(C)CC3)sc2-c2ccc(OC)cc2)cc1`, the inhibition in vivo at 100 mg/kg [2] was 61.9%, the pIC50 [3] was 5.57 and the Activity [4] was “Active”. It also gave an Activity [5] of 0.163 mm, an Activity [6] of 0.144 mm and an Activity [7] of 0.172 mm.
In the case of `O=C(CNc1nc(-c2ccccc2)c(-c2ccccc2)s1)N1CCCCC1`, the pIC50 [3] was 5.10.
For `CN1CCN(C(=O)CNc2nc(-c3ccccc3)c(-c3ccccc3)s2)CC1`, the inhibition in vivo at 100 mg/kg [2] was 54.3%, the pIC50 [3] was 5.52 and the Activity [4] was “Active”. The Activity [5] was 0.197 mm, the Activity [6] was 0.173 mm and the Activity [7] was 0.205 mm.
`O=C(Cn1cnc(-c2ccccc2)c1-c1ccccc1)N1CCCCC1` gave a pIC50 [3] of 5.07.
In the case of `COc1ccc(-c2nc(NCC(=O)O)sc2-c2ccc(OC)cc2)cc1`, the Activity [8] was 10.67 - 14.4, the UI [1] was 8.5 and the pIC50 [3] was 6.49. The Activity [5] was 0.213 mm, the Activity [6] was 0.165 mm and the Activity [7] was 0.251 mm.
In the case of `O=C(CNc1nc(-c2ccccc2)c(-c2ccccc2)s1)N1CCOCC1`, the inhibition in vivo at 100 mg/kg [2] was 59.8%, the pIC50 [3] was 5.24 and the Activity [4] was “Active”. For the same molecule, the Activity [5] was 0.167 mm, the Activity [6] was 0.148 mm and the Activity [7] was 0.192 mm.
For `COc1ccc(-c2ncn(CC(=O)O)c2-c2ccc(OC)cc2)cc1`, the inhibition in vivo at 100 mg/kg [2] was 57%, the Activity [8] was 10.67 - 14.4 and the UI [1] was 9.75. It also gave a pIC50 [3] of 6.27, an Activity [5] of 0.18 mm and an Activity [6] of 0.149 mm. For the same molecule, the Activity [7] was 0.215 mm.
For `CN1CCN(C(=O)Cn2cnc(-c3ccccc3)c2-c2ccccc2)CC1`, the inhibition in vivo at 100 mg/kg [2] was 60.5%, the pIC50 [3] was 5.38 and the Activity [4] was “Active”. For the same molecule, the Activity [5] was 0.168 mm, the Activity [6] was 0.147 mm and the Activity [7] was 0.182 mm.
In the case of `COc1ccc(-c2nc(NCC(=O)N3CCOCC3)sc2-c2ccc(OC)cc2)cc1`, the inhibition in vivo at 100 mg/kg [2] was 54.5%, the pIC50 [3] was 5.40 and the Activity [4] was “Active”. The Activity [5] was 0.19 mm, the Activity [6] was 0.17 mm and the Activity [7] was 0.213 mm.
With `COc1ccc(-c2nc(NCC(=O)N3CCCCC3)sc2-c2ccc(OC)cc2)cc1` the pIC50 [3] was 5.22.
`O=C(O)CNc1nc(-c2ccccc2)c(-c2ccccc2)s1` showed an inhibition in vivo at 100 mg/kg [2] of 54%, a UI [1] of 9.39 and a pIC50 [3] of 6.38. It also gave an Activity [5] of 0.185 mm, an Activity [6] of 0.166 mm and an Activity [7] of 0.231 mm.
In the case of `O=C(O)Cn1cnc(-c2ccccc2)c1-c1ccccc1`, the inhibition in vivo at 100 mg/kg [2] was 53.8%, the Activity [8] was 10.67 - 14.4 and the UI [1] was 13.3. The pIC50 [3] was 6.17, the Activity [5] was 0.189 mm and the Activity [6] was 0.161 mm. For the same molecule, the Activity [7] was 0.235 mm.
For `COc1ccc(-c2ncn(CC(=O)N3CCN(C)CC3)c2-c2ccc(OC)cc2)cc1`, the inhibition in vivo at 100 mg/kg [2] was 58.8%, the pIC50 [3] was 5.51 and the Activity [4] was “Active”. The Activity [5] was 0.191 mm, the Activity [6] was 0.17 mm and the Activity [7] was 0.152 mm.
For `COc1ccc(-c2ncn(CC(=O)N3CCOCC3)c2-c2ccc(OC)cc2)cc1`, the inhibition in vivo at 100 mg/kg [2] was 60.8%, the pIC50 [3] was 5.29 and the Activity [4] was “Active”. The Activity [5] was 0.159 mm, the Activity [6] was 0.146 mm and the Activity [7] was 0.19 mm.
For `O=C(Cn1cnc(-c2ccccc2)c1-c1ccccc1)N1CCOCC1`, the inhibition in vivo at 100 mg/kg [2] was 54.5%, the pIC50 [3] was 5.20 and the Activity [4] was “Active”. For the same molecule, the Activity [5] was 0.186 mm, the Activity [6] was 0.166 mm and the Activity [7] was 0.218 mm.
With `COc1ccc(-c2ncn(CC(=O)N3CCCCC3)c2-c2ccc(OC)cc2)cc1` the pIC50 [3] was 5.13.
`O=C(O)Cc1ccccc1Nc1c(Cl)cccc1Cl` [DICLOFENAC] gave an Activity [9] of 0.06 mm, an inhibition in vivo at 60 mg/kg [10] of 84.5% and an Activity [11] of 0.09 mm. For the same molecule, the Activity [12] was 0.04 mm and the Activity [8] was 24.
